Tests used:
[1] = tested on: chicken chorioallantoic membranes; assay: Hen's egg test in chorioallantoic membrane
Method in brief: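 Fertilized hen eggs incubated 10 days at 37 ± 1°C and 60 ± 1% relative humidity. Shell opened and inner membranes removed. Test compound (40, 80, 160, 320 µg) applied to the CAM and watched for 300 s. Controls: 0.9% NaCl (negative) and 0.1 M NaOH (positive); N = 10. Onset times of hemorrhage, lysis and coagulation were weighted 5, 7 and 9 in the OII equation.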

[2] = tested on: ocular hypertensive rat eyes; format: in vivo, Wistar rats; conditions: ocular hypertensive rats, single drop, Bimatoprost 8.8 µg/eye, N = 6
Method in brief: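 Male Wistar rats (7–10 weeks) under i.p. ketamine/xylazine (90:10 mg/kg) plus topical 0.5% proxymetacaine. Right eye received 30 µL HA (10 mg/mL) intracamerally near the limbus, weekly for 3 weeks. Dosing (one 20 µL drop) began once IOP was raised. Groups: saline, test compound, bimatoprost, combination, normotensive saline; N = 6. IOP: TonoPen Vet on unsedated rats, mean of four readings.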

SMILES	irritancy classification in words (HET-CAM) ([1]; PnPP-19 at all concentrations tested, NaOH at 0.1 M, 300 seconds)	OII ± SEM (ocular irritation index) ([1]; positive control 0.1 M, observed 300 seconds, N = 10)	ability to reduce IOP (in words) [2]
[Na+].[OH-] [0.1 M NaOH, sodium hydroxide]	severely irritating	20.11± 0.32	–
CCNC(=O)CCC/C=C\C[C@@H]1[C@@H](/C=C/[C@@H](O)CCc2ccccc2)[C@H](O)C[C@@H]1O [Bimatoprost]	–	–	not able to reduce IOP
